Data from publication PMC5207485 (Bioorganic & medicinal chemistry, 2016).
pKi: −log10 of the molar value. Read-outs that look alike come from different tables or passages of the source.

How the values were obtained:
[1] = CSF concentration of ALS-I-41 after IN or IM administration; format: in vivo, rhesus macaque; conditions: for Time Max: macaque CSF; for Ave Max in CSF / Time CSF Max: male rhesus
Outline: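 Four male rhesus macaques (5 yr, 9–13 kg) under IM Telazol (4–5 mg/kg) with IV propofol drip (10 mg/kg/hr). Test compound in propylene glycol, given IN by face-mask pediatric nebulizer over 8 min (dose from nebulizer residue) or IM 6.15 mg into the inner thigh. Lumbar CSF was analysed unprocessed by LC-MS/MS in duplicate (C18, 70:30:0.1 water/methanol/formic acid). Detection limit ~1 pg/ml; blood-contaminated samples excluded.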

[2] = Plasma concentration of ALS-I-41 after IN or IM administration; format: in vivo, rhesus macaque; conditions: for Time Plasma Max: male rhesus
human OXTR = conditions: displacing [^3H]OT at a concentration of 2 nM; cited from earlier work
[3] = rhesus macaque, intravenous dose; cited from earlier work
[4] = titi monkey models; cited from earlier work
[5] = PET imaging of [18F]ALS-I-41 in Sprague-Dawley rats; format: in vivo; conditions: rat PET
Outline: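 Female Sprague-Dawley rats (200–330 g), isoflurane induction 4–5% and maintenance 1–2% in oxygen, vitals and temperature monitored. [18F]tracer was given IM at 340–390 μCi in 100 μl above the knee, with scanning from 15 min post-injection, or as a 30 min tail-vein infusion of 250–310 μCi in 10% ethanol/saline by syringe pump. 2 h PET with Co-57 attenuation correction; time-activity curves for whole brain, arm muscle and skull.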

[6] = PET scan of [18F]ALS-I-41 in a cynomolgus macaque, IV bolus; format: in vivo, cynomolgus macaque (Macaca fascicularis)
Outline: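 Single male cynomolgus macaque (8.1 kg), Telazol 3 mg/kg IM, then intubated and ventilated on 1–2% isoflurane in oxygen with continuous vital monitoring. 5 mCi of the [18F]tracer given IV, then brain PET for 2 h, co-registered to the animal's MRI. Summed frames at 9–26 min and 90–120 min post-injection were used to assess distribution.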

[7] = IN 24 IU OT, 75 minutes post administration, baseline 20 pg/ml; cited from earlier work
[8] = CSF OT levels after IV and IN nasal spray OT, maximum 5 IU/kg; format: in vivo; conditions: macaque, maximum of 5 IU/kg OT, same calculation from data of ref 38
[9] = macaque, IN nasal spray, maximum of 5 IU/kg OT; cited from earlier work
[10] = aerosolized IN high dose, ave dose 7690 μg
[11] = aerosolized IN low dose, ave dose 202 μg
[12] = rhesus, IN 7.5 mg target dose vs low dose

CS(=O)(=O)N1CCC(Oc2ccc(CC(=O)N3CCC(N4C(=O)CCc5ccccc54)CC3)c(OCCF)c2)CC1 [ALS-I-41]
Time Max ([1]; IM 6.15 mg): 120 m | Time Max ([1]; IN 7.69 mg): 60 m | time retained within the brain ([1]; macaque, after IN or IM administration): over 2 hours | Ave Max in CSF ([1]; IM, dose 6150 μg): 478 pg/mL | Time CSF Max ([1]; IM, dose 6150 μg): 120 m | Ave Max in CSF [1, 10]: 97.2 pg/mL | Time CSF Max [1, 10]: 60 m | Ave Max in CSF [1, 11]: 7.36 pg/mL | Time CSF Max [1, 11]: 120 m | brain penetration ([1]; rhesus macaque, via CSF extraction and PET imaging): mild brain penetrant | increase in CSF concentration, high dose IN in comparison to low dose IN [1, 12]: 14 fold | Time Plasma Max ([2]; IM, dose 6150 μg): 60 m | Time Plasma Max [2, 10]: 15 m | Time Plasma Max [2, 11]: 5 m | increase in plasma concentrations, high dose IN in comparison to low dose IN [2, 12]: 150 fold | pKi (human OXTR): 7.80

Cc1ccccc1N1CCN(S(=O)(=O)CC23CCC(CC2NC(=O)C(N)CCS(C)(=O)=O)C3(C)C)CC1 [L-368,899]
time remaining in the CSF post injection [3]: over 250 minutes

CS(=O)(=O)N1CCC(Oc2ccc(CC(=O)N3CCC(N4C(=O)CCc5ccccc54)CC3)c(OCC[18F])c2)CC1 [[^18F]ALS-I-41]
brain penetration [4]: no significant brain penetration | metabolism suggested by rapid uptake in the bone [5]: rapidly metabolized on first pass | time at which distribution of the tracer throughout the entire brain peaked ([6]; cynomolgus macaque, 5 mCi IV bolus): 15 to 30 min | brain uptake versus neck muscle tissue (TAC) ([6]; cynomolgus macaque, 5 mCi IV, 2 hour scan): only a fraction of the dose reaches the brain | tracer remaining in the thalamic region at the end of the scan ([6]; cynomolgus macaque, 2 hour scan): very little remained | bone uptake ([6]; monkey model (macaque PET scan)): no significant bone uptake detected

oxytocin [OT]
OT levels in human CSF post administration [7]: 30 pg/mL | maximum reported CSF OT increase [8]: ~22 pM | change of CSF OT [9]: no significant change
